The list is not random: actives were taken first. Their share in the collection is about 1%.
thrombin 1536: inhibitors of human thrombin; AID 1046; P00734; alpha-thrombin, Boc-VPR-AMC fluorogenic substrate cleavage; inhibition, % at 5 µM; 0.26% of 220,000 active;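 active = inhibition at or above 40%; inactive = inhibition below 40%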
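Test system: human alpha-thrombin; medium: pH 7.5 Tris-saline with Tween 20; times: reaction at room temperature; signal: AMC fluorescence at 355 nm excitation and 460 nm emission; also added: Boc-VPR-AMC substrate, 15 µM final; dosing: one concentration per compound, 5 µM, with 0.2% DMSO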
FXIa inh: factor XIa (human) inhibition. P03951. purified FXIa, Boc-Glu-Ala-Arg-AMC fluorogenic substrate. inhibition, % at 5 µM. 0.14% of 220,000 active. AID 798;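 active = inhibition of at least 40%; inactive = inhibition below 40%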;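 also: fluorescence of freed AMC excited at 355 nm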
FXIIa inh 1536: inhibitors of human coagulation factor XIIa | P00748 | purified FXIIa, Boc-QGR-AMC fluorogenic substrate, 2 h | inhibition, % at 5 µM | 0.3% of 220,000 active | AID 800; in the data active = inhibition above about 40%
Target sequence (P00748 20-372 limits assumed): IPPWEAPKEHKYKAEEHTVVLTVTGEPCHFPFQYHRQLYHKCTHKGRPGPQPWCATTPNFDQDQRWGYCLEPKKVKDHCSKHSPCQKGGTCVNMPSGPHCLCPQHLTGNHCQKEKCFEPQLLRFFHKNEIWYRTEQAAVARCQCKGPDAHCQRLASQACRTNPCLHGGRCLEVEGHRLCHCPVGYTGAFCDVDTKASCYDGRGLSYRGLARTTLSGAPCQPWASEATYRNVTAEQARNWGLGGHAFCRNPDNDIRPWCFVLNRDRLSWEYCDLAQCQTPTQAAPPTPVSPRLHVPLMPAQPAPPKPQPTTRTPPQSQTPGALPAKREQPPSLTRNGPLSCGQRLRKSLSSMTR
Target sequence (P00748 373-615 limits assumed): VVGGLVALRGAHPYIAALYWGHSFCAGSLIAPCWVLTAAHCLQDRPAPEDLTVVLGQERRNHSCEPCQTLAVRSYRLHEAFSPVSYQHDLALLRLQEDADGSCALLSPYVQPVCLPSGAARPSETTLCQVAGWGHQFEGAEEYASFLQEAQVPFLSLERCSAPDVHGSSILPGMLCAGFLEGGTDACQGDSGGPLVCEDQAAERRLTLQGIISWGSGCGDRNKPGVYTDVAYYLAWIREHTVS
hK5 inh: kallikrein 5 (human) inhibition; Q9Y337; recombinant hK5, fluorogenic AMC substrate cleavage; inhibition, % at 5 µM; 0.59% of 210,000 active;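 active = inhibition of 40% or more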
Of the large screens only hits and unclear results are named; the others gave an inactive call.

Cc1ccc(S(=O)(=O)NC(CC(=O)NCc2ccco2)c2ccco2)cc1 (stereo not given)	none
CC(=O)Nc1cccc2c1C(=O)N(c1ccccc1OC(C)=O)C2=O	none
Cc1cc(NC(=O)CSc2nnc(-c3c[nH]c4ccccc34)n2-c2ccc(F)cc2)no1	none
O=S(=O)(N1CCCCC1)N1CCN(c2ccccc2F)CC1	FXIIa inh 1536 48
Cc1cc(Cl)c(S(=O)(=O)NCc2ccncc2)cc1OCC(N)=O	hK5 inh 54
CCCCCCCCS(=O)c1sc2nc3c(cc2c1N)CCCC3 (stereo not given)	none
O=C(CSc1nc2ccccc2s1)N1CCOCC1	none
CCOc1ccc(NC(=O)Cn2cncc2-c2ccc([N+](=O)[O-])cc2)cc1	hK5 inh 41
COc1cc(C2Nc3cccc4cccc(c34)N2)cc(OC)c1O	none
Cc1ccc(NC(=O)CN(c2cc(C)cc(C)c2)S(=O)(=O)c2c(C)noc2C)nc1	hK5 inh 40
c1ccc(-c2nnc(OCC3CCCO3)c3ccccc23)cc1 (stereo not given)	none
COc1cc(Cl)c(S(=O)(=O)N2CCOCC2)cc1Cl	none
CCC(C)NC(=O)c1ccccc1NC(=O)CN1C(=O)c2ccccc2S1(=O)=O (stereo not given)	none
O=C(O)CCCCCN1C(=O)C(O)=C(C(=O)/C=C/c2ccccc2)C1c1ccccc1[N+](=O)[O-] (stereo not given)	none
C=CCNC(=S)N/N=C/c1ccc(C)c([N+](=O)[O-])c1	FXIa inh 41, FXIIa inh 1536 106, hK5 inh 62
COc1cc(C(=O)N[C@H](C(=O)NC2CCCCCC2)C(C)C)cc(OC)c1OC	hK5 inh 44
Cc1c(O)ccc(/C=N/Nc2nc(-c3cccnc3)nc3ccccc23)c1O	none
COc1cccc(NC(C(=O)Nc2cccc(C(C)=O)c2)c2ccccc2)c1 (stereo not given)	FXIIa inh 1536 54
CCOC(=O)N1CCN(C(=O)c2ccccc2NC(=O)c2ccc(Br)cc2)CC1	none
Cc1noc(C)c1COC(=O)[C@@H](NC(=O)c1ccccc1)C(C)C	none
COc1ccc(C2=NCCn3cccc32)c(OC)c1	hK5 inh 41
CCCCS(=O)(=O)c1sc2nc3c(cc2c1N)CCCC3	hK5 inh 42
CN1CCN(C(CNS(=O)(=O)c2ccc(F)cc2)c2cccnc2)CC1 (stereo not given)	none
Cc1ccc(S(=O)(=O)NC(CC(C)C)C(=O)NCc2ccco2)cc1 (stereo not given)	hK5 inh 45
COc1ccc(C2OC(=O)C(C)(C)C(=O)C2(C)C)cc1OC (stereo not given)	none
COc1ccccc1C(=O)n1nc(-c2cccnc2)nc1N	FXIIa inh 1536 85, hK5 inh 61 (no result: thrombin 1536)
O=C(Nc1ccc(Cl)c(C(F)(F)F)c1)N1CCCC(O)C1 (stereo not given)	FXIIa inh 1536 42
O=c1oc(-c2ccco2)nc2c1cnn2-c1ccccc1	FXIIa inh 1536 48
CCOC(=O)c1c(C)nc2sc3c(=O)n(-c4ccc(OC)cc4)nnc3c2c1-c1ccc(OC)cc1	hK5 inh 45
Cc1nc2cc(CC(=O)O)ccc2o1	none
COc1ccccc1N1CCN(Cc2c[nH]c3ccccc23)CC1	none
Cc1ccc(/C=C/C(=O)N2CCCC(C(N)=O)C2)o1 (stereo not given)	none
CCn1c(SCC(=O)N2CCN(c3ccccc3)CC2)nnc1-c1cc2cc(Cl)ccc2o1	FXIIa inh 1536 47
COc1ccc(-c2nc(SC)n(C(=O)c3ccco3)n2)cc1	thrombin 1536 80
COC(=O)c1ccccc1NC(=O)Nc1cc(C)ccn1	FXIIa inh 1536 41
Cc1ccc(OCC(=O)N2CCN(C(=O)CCC3CCCC3)CC2)cc1	none
COc1cccc(CC2(CO)CCCN(CC3=Cc4cc(Cl)ccc4OC3)C2)c1 (stereo not given)	none
Brc1c(C[n+]2ccccc2)nc2ccccn12	FXIIa inh 1536 53
CCCN1C(=O)C2C(C(=O)Nc3cccc(OC)c3)C3C=CC2(O3)C1C(=O)NC1CCCCC1 (stereo not given)	none
CCOc1cc(S(=O)(=O)NCc2ccc(OC)cc2)c(OCC)cc1-n1cnnn1	thrombin 1536 69, hK5 inh 46
COc1ccc(-c2[nH]nc3c2C(c2ccsc2)C(C#N)=C(N)O3)cc1 (stereo not given)	hK5 inh 81
CC1(C)CC(=O)C2=C(C1)N(Cc1ccccc1)C(=O)C2(NC(=O)C(C)(C)C)C(F)(F)F (stereo not given)	hK5 inh 53
CC1(C)N=c2ccc([N+](=O)[O-])c(N)c2=[N+]1[O-]	FXIa inh 40
Nc1ccccc1C(=O)NCCN1CCNC1=O	none
Cc1cc(Cl)c(S(=O)(=O)NCc2ccccc2)cc1OCC(N)=O	none
COc1cc(CNC(C)(C)CO)ccc1OCC(=O)Nc1ccc(Br)cc1	hK5 inh 42
COC(=O)CN1C(=O)C(O)(CC(=O)c2cccc(Br)c2)c2ccccc21 (stereo not given)	none
Cn1c(=O)c2cc(NC(=O)c3ccccc3Cl)c(=O)oc2n(C)c1=O	thrombin 1536 80
CC1=CC(=O)C(C(C)=Nc2ccccc2Cl)C(=O)O1 (stereo not given)	none
CC1=C(C(=O)Nc2ccc(C)cc2)C(c2ccc(C)o2)C2=C(CC(C)(C)CC2=O)N1 (stereo not given)	FXIIa inh 1536 45
O=c1oc(-c2ccco2)nc2ccccc12	hK5 inh 44
Cc1ccc(C2=NNC(c3ccc(Cl)cc3)=Nc3ccccc32)o1	none
CCOC(=O)c1c(C)nc2sc3c(=O)n(-c4ccc(C(C)=O)cc4)cnc3c2c1-c1ccc(OC)cc1	none
Cc1sc2nc(N)sc2c1C	hK5 inh 63
N#Cc1c[nH]n2c(=O)c3c(nc12)CCCC3	hK5 inh 70
Cc1ccc(C(=O)N/N=C\c2c(C)nn(-c3ccccc3)c2Cl)cn1	hK5 inh 41
CNC(=O)c1ccc(N(Cc2ccccc2)S(C)(=O)=O)cc1	FXIIa inh 1536 58, hK5 inh 72
O=C(CNC(=O)c1ccc(Cl)cc1)NCC(F)(F)F	none
O=c1oc(-c2cccs2)nc2ccccc12	none
COc1ccc(-c2nc(N)n(C(=O)c3ccco3)n2)cc1	none
CC(=O)N1c2ccccc2N2C(c3c(C)c(C)cc(C)c3C)=NON12	thrombin 1536 47
CCCCNC(=O)CNC(=O)c1cccs1	none
COc1cc(OC)c2c(c1)C(=O)OC2	none
O=C(Nc1ccc(N2CCCCC2)c(Cl)c1)c1ccc(N2CCOCC2)c([N+](=O)[O-])c1	hK5 inh 45
COc1ccc(-c2csc(N)n2)cc1F	none
O=C(NCCO)/C(=C\c1ccc(Br)cc1)NC(=O)c1cccs1	none
C=C(C)CC1N(c2cccc(OC)c2)C(=O)C2C(C(=O)O)C3C=CC21O3 (stereo not given)	hK5 inh 45
O=C(O)c1ccc(NCc2nc3ccccc3n2Cc2ccccc2)cc1	FXIIa inh 1536 101
Cc1ccc(-c2nn(-c3ccccc3)cc2/C=N/NS(=O)(=O)c2ccccc2)cc1	FXIIa inh 1536 45
CN(C)c1ccc(C(=S)N2CCOCC2)cc1	FXIIa inh 1536 45

Screening data from PubChem BioAssay.
